From ChEMBL document CHEMBL1250503, “Stereoselective synthesis and biological evaluation of (R)-rugulactone, (6R)-((4R)-hydroxy-6-phenyl-hex-2-enyl)-5,6-dihydro-pyran-2-one and its 4S epimer” (2010) come the findings set out here.

In brackets after ≈: the same amount, converted by molar mass.

Format in all cases: functional
Experiment [1] relates to Rhizopus arrhizus. Description: Antifungal activity against Rhizopus oryzae MTCC 262 at 100 ug/ml after 24 to 96 hrs by agar cup diffusion method. To be noted: read-out: DIZ. Put shortly:
(§1)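 Agar cup diffusion on autoclaved Potato Dextrose Agar. 0.5 ml of 24 h old test-organism culture was spread over the solidified agar, and 6 mm cups were bored. Compounds were dissolved in DMSO and added to the cups at two concentrations. A clotrimazole control was included. Plates were held at room temperature for 24–96 h, and inhibition zone diameters were measured.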

In experiment [2] the test system is Aspergillus niger. Description: Antifungal activity against Aspergillus niger MTCC 1344 at 100 ug/ml after 24 to 96 hrs by agar cup diffusion method. To be noted: read-out: DIZ. Put shortly: as §1
A further experiment deals with Staphylococcus aureus. Description: Antibacterial activity against Staphylococcus aureus MTCC 96 by broth dilution method. Put shortly:
(§2)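 Broth dilution per National Committee for Clinical Laboratory (NCCL) standards against a bacterial panel. The read-out is the minimum inhibitory concentration (MIC).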
Background: Dilution methods test growth across graded concentrations, often in twofold steps.

Experiment [3] has as its system Saccharomyces cerevisiae. Description: Antifungal activity against Saccharomyces cerevisiae MTCC 171 at 30 ug/ml after 24 to 96 hrs by agar cup diffusion method. To be noted: read-out: DIZ. Put shortly:
as §1

The subject of experiment [4] is Rhizopus arrhizus. The experiment is described as follows: Antifungal activity against Rhizopus oryzae MTCC 262 at 30 ug/ml after 24 to 96 hrs by agar cup diffusion method. To be noted: read-out: DIZ. Put shortly: as §1
The subject of another experiment is Escherichia coli. Description: Antibacterial activity against Escherichia coli MTCC 443 by broth dilution method. Put shortly: as §2
Experiment [5] concerns Candida albicans. The experiment is described as follows: Antifungal activity against Candida albicans MTCC 227 at 100 ug/ml after 24 to 96 hrs by agar cup diffusion method. To be noted: read-out: DIZ. Put shortly:
as §1

Experiment [6] deals with Saccharomyces cerevisiae. The experiment is described as follows: Antifungal activity against Saccharomyces cerevisiae MTCC 171 at 100 ug/ml after 24 to 96 hrs by agar cup diffusion method. To be noted: read-out: DIZ. Put shortly:
as §1

The subject of a further experiment is Pseudomonas aeruginosa. The experiment is described as follows: Antibacterial activity against Pseudomonas aeruginosa MTCC 741 by broth dilution method. Put shortly: as §2
Experiment [7] relates to Candida albicans. The experiment is described as follows: Antifungal activity against Candida albicans MTCC 227 at 30 ug/ml after 24 to 96 hrs by agar cup diffusion method. To be noted: read-out: DIZ. Put shortly: as §1
Experiment [8] relates to Staphylococcus epidermidis. Description: Antibacterial activity against Staphylococcus epidermidis MTCC 437 by broth dilution method. Put shortly:
as §2

The test system of experiment [9] is Aspergillus niger. Description: Antifungal activity against Aspergillus niger MTCC 1344 at 30 ug/ml after 24 to 96 hrs by agar cup diffusion method. To be noted: read-out: DIZ. Put shortly:
as §1

The subject of another experiment is Bacillus subtilis. Description: Antibacterial activity against Bacillus subtilis MTCC 441 by broth dilution method. Put shortly: as §2
The subject of a further experiment is Klebsiella pneumoniae. The experiment is described as follows: Antibacterial activity against Klebsiella pneumoniae MTCC 39 by broth dilution method. Put shortly: as §2

As for `O=C1C=CC[C@@H](C/C=C/[C@H](O)CCc2ccccc2)O1`, the zone of inhibition at 100 µg/mL in the experiment on Rhizopus arrhizus [1] stood at 14 mm; with Aspergillus niger [2], 14 mm; in the experiment with Candida albicans [5] it was 10 mm; in the experiment on Saccharomyces cerevisiae [6], 11 mm. Besides, the MIC in the experiment with Staphylococcus aureus worked out at 50 µg/mL (≈ 184 µM); with Escherichia coli it was 100 µg/mL (≈ 367 µM); against Pseudomonas aeruginosa it was 25 µg/mL (≈ 91.8 µM); in experiment [8], 50 µg/mL (≈ 184 µM); against Bacillus subtilis it was 100 µg/mL (≈ 367 µM); against Klebsiella pneumoniae, 100 µg/mL (≈ 367 µM). The zone of inhibition at 30 µg/mL in the experiment with Saccharomyces cerevisiae [3] was found to be 8 mm; with Rhizopus arrhizus [4], 12 mm; with Candida albicans [7] it was 8 mm; with Aspergillus niger [9], 11 mm.

Take `O=C1C=CC[C@@H](C/C=C/[C@@H](O)CCc2ccccc2)O1`: the zone of inhibition at 100 µg/mL in the experiment on Rhizopus arrhizus [1] stood at 16 mm; in the experiment with Aspergillus niger [2], 12 mm; in the experiment with Candida albicans [5] it was 8 mm; in the experiment with Saccharomyces cerevisiae [6], 10 mm. In addition, the MIC is 100 µg/mL (≈ 367 µM) in the experiment on Staphylococcus aureus; 100 µg/mL (≈ 367 µM) with Escherichia coli; 50 µg/mL (≈ 184 µM) in the experiment with Pseudomonas aeruginosa; 100 µg/mL (≈ 367 µM) in experiment [8]; 50 µg/mL (≈ 184 µM) against Bacillus subtilis; 100 µg/mL (≈ 367 µM) in the experiment with Klebsiella pneumoniae. Further, the zone of inhibition at 30 µg/mL in the experiment on Saccharomyces cerevisiae [3] was determined as 8 mm; with Rhizopus arrhizus [4], 12 mm; with Candida albicans [7], 9 mm; with Aspergillus niger [9], 9 mm.

Turning to `Clc1ccccc1C(c1ccccc1)(c1ccccc1)n1ccnc1` [CLOTRIMAZOLE], the zone of inhibition at 30 µg/mL in the experiment with Saccharomyces cerevisiae [3] was found to be 23 mm; with Rhizopus arrhizus [4], 21 mm; in the experiment with Candida albicans [7], 22 mm; in the experiment with Aspergillus niger [9], 18 mm.

On to `O=C1CN(/N=C/c2ccc([N+](=O)[O-])o2)C(=O)N1` [NITROFURANTOIN], for which the MIC against Staphylococcus aureus stood at 50 µg/mL (≈ 210 µM); against Escherichia coli, 25 µg/mL (≈ 105 µM); against Pseudomonas aeruginosa it was 100 µg/mL (≈ 420 µM); in [8] it was 50 µg/mL (≈ 210 µM); in the experiment on Bacillus subtilis, 100 µg/mL (≈ 420 µM); in the experiment with Klebsiella pneumoniae, 50 µg/mL (≈ 210 µM).

Take `CC1(C)S[C@@H]2[C@H](NC(=O)Cc3ccccc3)C(=O)N2[C@H]1C(=O)O` [PENICILLIN G]: the MIC (against Staphylococcus aureus; in [8]; with Bacillus subtilis) was 1.56 µg/mL (≈ 4.67 µM) in each case.

Consider `O=C(/C=C/C[C@@H]1CC=CC(=O)O1)CCc1ccccc1` [R-RUGULACTONE], for which the zone of inhibition at 100 µg/mL came to 12 mm with Rhizopus arrhizus [1], 16 mm in the experiment with Aspergillus niger [2], 8 mm with Candida albicans [5] and 8 mm with Saccharomyces cerevisiae [6]. For the same compound, the MIC against Staphylococcus aureus was 50 µg/mL (≈ 185 µM); in the experiment with Escherichia coli, 50 µg/mL (≈ 185 µM); in the experiment with Pseudomonas aeruginosa it was 12.5 µg/mL (≈ 46.2 µM); in experiment [8], 50 µg/mL (≈ 185 µM); against Bacillus subtilis, 100 µg/mL (≈ 370 µM); with Klebsiella pneumoniae, 25 µg/mL (≈ 92.5 µM). Further, the zone of inhibition at 30 µg/mL with Saccharomyces cerevisiae [3] is 7 mm; in the experiment on Rhizopus arrhizus [4] it was 11 mm; in the experiment with Candida albicans [7], 7 mm; in the experiment on Aspergillus niger [9], 14 mm.

For the compound `CN[C@@H]1[C@H](O[C@H]2[C@H](O[C@H]3[C@H](O)[C@@H](O)[C@H](N=C(N)N)[C@@H](O)[C@@H]3N=C(N)N)O[C@@H](C)[C@]2(O)C=O)O[C@@H](CO)[C@H](O)[C@H]1O` [STREPTOMYCIN], the MIC in the experiment on Escherichia coli, in the experiment on Pseudomonas aeruginosa and in the experiment on Klebsiella pneumoniae was 1.56 µg/mL (≈ 2.69 µM) in each case.

For orientation: MIC means the lowest concentration found to suppress growth.
